From ChEMBL document CHEMBL2069278, “Novel substituted benzothiophene and thienothiophene carboxanilides and quinolones: synthesis, photochemical synthesis, DNA-binding properties, antitumor evaluation and 3D-derived QSAR analysis” (J Med Chem, 2012)
The source made the active and inactive calls. No cut-off for these calls is given here.

Key:
[1] = target: T1, DNA topoisomerase 1 (Homo sapiens) (UniProt P11387); test: Inhibition of human topoisomerase 1-mediated supercoiled pUC19 plasmid DNA relaxation at 50 uM incubated for 45 mins followed by enzyme addition measured after 30 mins by agarose gel electrophoresis
T1 sequence (whole entry): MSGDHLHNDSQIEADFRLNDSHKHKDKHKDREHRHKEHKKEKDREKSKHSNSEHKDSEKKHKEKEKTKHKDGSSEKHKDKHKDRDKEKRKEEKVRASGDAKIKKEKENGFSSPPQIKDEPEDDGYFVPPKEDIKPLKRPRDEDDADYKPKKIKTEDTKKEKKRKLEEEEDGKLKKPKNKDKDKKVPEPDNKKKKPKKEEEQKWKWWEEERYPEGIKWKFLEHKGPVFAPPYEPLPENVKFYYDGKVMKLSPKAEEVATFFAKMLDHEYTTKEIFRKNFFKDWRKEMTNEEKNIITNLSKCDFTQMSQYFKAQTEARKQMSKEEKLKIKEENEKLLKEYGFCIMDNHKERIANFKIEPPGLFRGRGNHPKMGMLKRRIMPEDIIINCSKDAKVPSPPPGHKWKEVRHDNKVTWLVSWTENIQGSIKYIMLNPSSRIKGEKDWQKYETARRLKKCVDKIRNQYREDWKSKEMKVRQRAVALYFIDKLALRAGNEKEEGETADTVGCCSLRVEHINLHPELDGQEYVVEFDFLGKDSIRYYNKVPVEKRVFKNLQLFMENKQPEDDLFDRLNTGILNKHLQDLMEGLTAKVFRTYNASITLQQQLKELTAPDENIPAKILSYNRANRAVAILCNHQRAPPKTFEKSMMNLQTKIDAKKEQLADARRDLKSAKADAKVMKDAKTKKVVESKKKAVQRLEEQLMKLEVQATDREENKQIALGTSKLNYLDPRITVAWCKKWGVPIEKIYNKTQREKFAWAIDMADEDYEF
Method in brief: (§1)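 Graded compound concentrations preincubated with supercoiled pUC19, then 4 units human topoisomerase I, 37 °C for 45 min in relaxation buffer; stopped with 0.25% SDS and 250 μg/mL proteinase K, 30 min at 50 °C; 1% agarose gel without ethidium bromide, 2 h at 120 V in TBE, then stained with ethidium bromide.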

Nucleic Acid [2] = test: Binding affinity to AT rich site of Pvu2 DNA by densitometric analysis; assay type: nucleic-acid assay
Method in brief: (§2)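 265 bp EcoRI/PvuII pBluescript fragment, 3′-end labeled with α-[32P]dATP by Klenow. Compounds at increasing concentrations pre-equilibrated with DNA 15 min at 37 °C, then DNase I (final 0.002 unit/mL) in 20 mM NaCl, 2 mM MgCl2, 2 mM MnCl2, pH 7.3, 4 min digestion; products resolved on denaturing 8% polyacrylamide/8 M urea gel, G-track for base positions.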

Nucleic Acid [3] = test: Binding affinity to calf thymus DNA assessed as change in melting temperature at drug/base pair ratio of 0.25 by UV-visible spectrophotometric analysis; assay type: nucleic-acid assay; details: Bos taurus
Method in brief: (§3)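 Melting: 20 μM CT-DNA or poly(dAdT)2 alone or with compound (drug/base pair ratio 0.01−0.5) in BPE buffer (6 mM Na2HPO4, 2 mM NaH2PO4, 1 mM EDTA, pH 7.1); A260 read each minute from 20 to 100 °C at 1 °C/min; Tm from midpoint of hyperchromic transition (first-derivative plots); ΔTm = Tm[drug+DNA] − Tm[DNA alone].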

Nucleic Acid [4] = test: Binding affinity to calf thymus DNA assessed as DNA intercalation at 50 uM by circular dichroism spectra analysis; assay type: nucleic-acid assay; details: Bos taurus
Method in brief: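 CD: 50 μM compound with 200 μM CT-DNA in BPE buffer, alone or plus 10 or 100 mM NaCl; spectra 480–230 nm, 10 mm quartz cell, 20 °C; compound without DNA as control for intrinsic CD.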

SW-620 = test: Cytotoxicity against human SW620 cells after 72 hrs by MTT assay; assay type: functional, cell-based; details: SW-620, 72 h
Method in brief: (§4)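 Cells seeded on day 0 at 1 × 10^4 to 3 × 10^4 cells/mL (adherent lines in DMEM, MOLT-4 in suspension in RPMI, 10% FBS, 37 °C, 5% CO2); 10-fold dilutions 10−8–10−4 M for 72 h; MTT, OD 570 nm; percentage growth versus time-zero and control; IC50 by linear regression; quadruplicate, at least two experiments.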

Nucleic Acid [5] = test: Binding affinity to calf thymus DNA assessed as change in melting temperature at drug/base pair ratio of 0.5 by UV-visible spectrophotometric analysis; assay type: nucleic-acid assay; details: Bos taurus; method in brief: as §3
HCT-116 [6] = test: Cytotoxicity against human HCT116 cells after 72 hrs by MTT assay; assay type: functional, cell-based; details: HCT-116, 72 h; method in brief: as §4
MCF7 = test: Cytotoxicity against human MCF7 cells after 72 hrs by MTT assay; assay type: functional, cell-based; details: MCF7, 72 h; method in brief: as §4
Nucleic Acid [7] = test: Binding affinity to radiolabeled Pvu2 DNA after 15 mins by Dnase1 footprinting assay; assay type: nucleic-acid assay; method in brief: as §2
NCI-H460 = test: Cytotoxicity against human H460 cells after 72 hrs by MTT assay; assay type: functional, cell-based; details: NCI-H460, 72 h; method in brief: as §4
[8] = target: DNA topoisomerase 2-alpha (Homo sapiens) (UniProt P11388); test: Inhibition of human topoisomerase 2-mediated DNA cleavage at 50 uM incubated for 45 mins followed by enzyme addition measured after 30 mins by agarose gel electrophoresis
Sequence of DNA topoisomerase 2-alpha (Homo sapiens) (P11388 whole entry): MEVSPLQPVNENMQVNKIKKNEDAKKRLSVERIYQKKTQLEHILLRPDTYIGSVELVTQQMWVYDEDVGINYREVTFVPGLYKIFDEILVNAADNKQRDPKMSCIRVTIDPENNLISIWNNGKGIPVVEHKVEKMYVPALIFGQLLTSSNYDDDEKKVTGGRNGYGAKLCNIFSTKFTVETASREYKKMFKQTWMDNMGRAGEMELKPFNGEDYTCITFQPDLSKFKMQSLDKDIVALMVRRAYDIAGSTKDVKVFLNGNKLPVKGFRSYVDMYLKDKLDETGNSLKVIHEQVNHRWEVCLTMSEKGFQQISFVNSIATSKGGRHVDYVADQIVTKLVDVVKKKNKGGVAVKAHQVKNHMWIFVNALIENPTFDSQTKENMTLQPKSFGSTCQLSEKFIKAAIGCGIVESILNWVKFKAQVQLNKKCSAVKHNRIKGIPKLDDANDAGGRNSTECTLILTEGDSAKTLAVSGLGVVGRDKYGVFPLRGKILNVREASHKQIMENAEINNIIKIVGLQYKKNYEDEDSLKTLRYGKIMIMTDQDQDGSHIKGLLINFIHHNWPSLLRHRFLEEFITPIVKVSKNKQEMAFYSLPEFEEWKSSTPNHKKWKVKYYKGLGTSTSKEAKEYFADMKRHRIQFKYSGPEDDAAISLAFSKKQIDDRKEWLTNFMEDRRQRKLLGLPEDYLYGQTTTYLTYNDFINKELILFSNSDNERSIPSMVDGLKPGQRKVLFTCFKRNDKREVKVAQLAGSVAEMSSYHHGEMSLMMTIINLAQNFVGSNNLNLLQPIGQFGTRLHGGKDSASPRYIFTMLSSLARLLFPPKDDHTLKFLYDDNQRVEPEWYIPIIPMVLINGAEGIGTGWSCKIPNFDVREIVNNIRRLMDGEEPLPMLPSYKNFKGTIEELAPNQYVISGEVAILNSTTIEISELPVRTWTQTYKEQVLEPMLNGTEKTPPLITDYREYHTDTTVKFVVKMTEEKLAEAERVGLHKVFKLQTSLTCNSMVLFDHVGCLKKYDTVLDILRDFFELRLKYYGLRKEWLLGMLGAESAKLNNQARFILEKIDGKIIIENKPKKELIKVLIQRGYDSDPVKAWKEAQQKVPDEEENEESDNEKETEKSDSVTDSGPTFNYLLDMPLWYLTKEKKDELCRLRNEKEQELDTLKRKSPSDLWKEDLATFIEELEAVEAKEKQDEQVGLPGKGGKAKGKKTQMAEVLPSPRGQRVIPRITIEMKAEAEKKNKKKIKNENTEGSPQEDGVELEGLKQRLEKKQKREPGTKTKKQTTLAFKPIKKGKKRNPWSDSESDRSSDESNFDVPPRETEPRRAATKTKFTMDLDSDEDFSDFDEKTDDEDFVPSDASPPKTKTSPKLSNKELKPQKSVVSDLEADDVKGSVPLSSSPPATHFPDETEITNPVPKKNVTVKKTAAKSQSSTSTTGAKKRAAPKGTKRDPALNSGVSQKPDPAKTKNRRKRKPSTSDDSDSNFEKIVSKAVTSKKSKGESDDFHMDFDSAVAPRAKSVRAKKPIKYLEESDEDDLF
Method in brief: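 Compounds (50 μM) incubated with 350 ng supercoiled pUC19 before topoisomerase II addition; gel quantified for percentage poisoning normalized to etoposide at the same concentration.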

MOLT-4 = test: Cytotoxicity against human MOLT4 cells after 72 hrs by MTT assay; assay type: functional, cell-based; details: MOLT-4, 72 h; method in brief: as §4
[9] = target: T1, DNA topoisomerase 1 (Homo sapiens); test: Inhibition of human topoisomerase 1-mediated supercoiled pUC19 plasmid DNA relaxation at 0.5 to 2 uM incubated for 45 mins followed by enzyme addition measured after 30 mins by agarose gel electrophoresis; method in brief: as §1
HCT-116 [10] = test: Induction of cell cycle arrest in human HCT116 cells assessed as accumulation at G2/M phase at 1 to 5 uM by propidium iodide based flow cytometry; assay type: functional; details: TDE = time-dependent effect
Method in brief: (§5)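 HCT116 cells (2 × 10^5 per well) treated after 24 h with 1 or 5 μM for 24 and 48 h; floating and attached cells pooled, fixed in 70% ethanol, stained with 50 μg/mL propidium iodide plus RNase A; 20 000 events by flow cytometry; phase percentages from DNA histograms; duplicate, repeated at least twice.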

HCT-116 [11] = test: Induction of cell cycle arrest in human HCT116 cells assessed as accumulation at G2/M phase after 24 to 48 hrs by propidium iodide based flow cytometry; assay type: functional; method in brief: as §5
HCT-116 [12] = test: Induction of cell cycle arrest in human HCT116 cells assessed as accumulation at G1 phase after 24 to 48 hrs by propidium iodide based flow cytometry; assay type: functional; method in brief: as §5
HCT-116 [13] = test: Induction of cell cycle arrest in human HCT116 cells assessed as accumulation at G1 phase at 1 to 5 uM by propidium iodide based flow cytometry; assay type: functional; details: TDE = time-dependent effect; method in brief: as §5
Nucleic Acid [14] = test: Binding affinity to calf thymus DNA assessed as change in melting temperature at drug/base pair ratio of 0.025 by UV-visible spectrophotometric analysis; assay type: nucleic-acid assay; details: Bos taurus; method in brief: as §3
Nucleic Acid [15] = test: Binding affinity to calf thymus DNA assessed as change in melting temperature at drug/base pair ratio of 0.01 by UV-visible spectrophotometric analysis; assay type: nucleic-acid assay; details: Bos taurus; method in brief: as §3
Nucleic Acid [16] = test: Binding affinity to calf thymus DNA assessed as change in melting temperature at drug/base pair ratio of 0.1 by UV-visible spectrophotometric analysis; assay type: nucleic-acid assay; details: Bos taurus; method in brief: as §3

inhibition [1]	Activity (Nucleic Acid [2])	ΔTm (Nucleic Acid [3]) [°C]	Activity (Nucleic Acid [4])	ΔTm (Nucleic Acid [5]) [°C]	Activity (Nucleic Acid [7])	inhibition [8]	inhibition [9]	ΔTm (Nucleic Acid [14]) [°C]	ΔTm (Nucleic Acid [15]) [°C]	ΔTm (Nucleic Acid [16]) [°C]	SMILES	IC50 (SW-620) [µM]	IC50 (HCT-116 [6]) [µM]	IC50 (MCF7) [µM]	IC50 (NCI-H460) [µM]	IC50 (MOLT-4) [µM]	Activity (HCT-116 [10])	Activity (HCT-116 [11])	Activity (HCT-116 [12])	Activity (HCT-116 [13])
Active	inactive	3	inactive	3.8	Active	Active					O=C(Nc1ccccc1)c1sc2cc(C3=NCCN3)ccc2c1Cl	1.3	2.8	2	1.4	2				
	inactive	10.7		15.6	Active	inactive	Active				Cn1c(=O)c2sc3ccccc3c2c2cc(C3=NCCN3)ccc21	0.2	0.4	1.3	0.6	0.4	tde	Dose-dependent effect	Dose-dependent effect	tde
	inactive	22.4			Active	Active	Active	0	0	15.7	O=c1[nH]c2ccc(C3=NCCN3)cc2c2c1sc1cc(C3=NCCN3)ccc12	≥ 10	≥ 10	≥ 10	≥ 10	3				
